Assay results reported in ChEMBL document CHEMBL1144415, “Identification of novel low molecular weight CXCR4 antagonists by structural tuning of cyclic tetrapeptide scaffolds” (J Med Chem, 2005).

Each molecule was assayed against T1, C-X-C chemokine receptor type 4 (Homo sapiens, UniProt P61073) (assay: Inhibition of [125I]SDF-1 binding to C-X-C chemokine receptor type 4 (CXCR4) expressed in CHO cells). Conditions: not given.
Assay type: cell-based
In short: (§1)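 Stable CXCR4-expressing CHO transfectants harvested with trypsin-EDTA, recovered 4 to 5 h in complete growth medium, washed in cold binding buffer (PBS with 2 mg/mL BSA). Cells at 1 × 10⁷ cells/mL incubated with 0.1 nM [¹²⁵I]-SDF-1 for 2 h on ice with agitation. Bound and free separated by centrifugation through oil cushion, gamma counting. IC50 from at least three independent experiments, mean with SD.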

T1 sequence (P61073 whole entry): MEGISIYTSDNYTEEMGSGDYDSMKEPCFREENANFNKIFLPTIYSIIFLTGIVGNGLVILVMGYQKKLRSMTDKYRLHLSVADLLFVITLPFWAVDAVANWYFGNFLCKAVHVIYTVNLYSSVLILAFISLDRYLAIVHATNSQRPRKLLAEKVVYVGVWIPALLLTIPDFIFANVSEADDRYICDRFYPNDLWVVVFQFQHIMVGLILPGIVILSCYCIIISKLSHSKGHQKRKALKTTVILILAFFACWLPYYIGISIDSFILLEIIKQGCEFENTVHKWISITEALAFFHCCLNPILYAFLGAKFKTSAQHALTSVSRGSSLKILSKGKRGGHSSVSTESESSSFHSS

SMILES	IC50 [nM]
N=C(N)NCCC[C@@H]1NC(=O)[C@@H]2CCCN2C(=O)[C@@H](Cc2ccc(O)cc2)NC(=O)CNC(=O)[C@H](Cc2ccc3ccccc3c2)NC1=O	1600
N=C(N)NCCC[C@@H]1NC(=O)[C@@H](CCC(=O)O)NC(=O)[C@@H](Cc2ccc(O)cc2)NC(=O)CNC(=O)[C@H](Cc2ccc3ccccc3c2)NC1=O	610
N=C(N)NCCC[C@@H]1NC(=O)[C@H]2CCCN2C(=O)[C@@H](Cc2ccc(O)cc2)NC(=O)CNC(=O)[C@H](Cc2ccc3ccccc3c2)NC1=O	420

Further lines, results first:

IC50 [nM]	SMILES
530	N=C(N)NCCC[C@@H]1NC(=O)[C@@H](NC(=O)CCNC(=N)N)CSSC[C@H](C(=O)NCCc2ccc(O)cc2)NC(=O)[C@H](Cc2ccc3ccccc3c2)NC1=O
> 10000	CN1C(=O)[C@@H](NC(=O)CCN=C(N)N)CSSC[C@H](C(=O)NCCc2ccc(O)cc2)NC(=O)[C@H](Cc2ccc3ccccc3c2)NC(=O)[C@@H]1CCCN=C(N)N
170	N=C(N)NCCC[C@@H]1NC(=O)[C@@H](CCC(N)=O)NC(=O)[C@@H](Cc2ccc(O)cc2)NC(=O)CNC(=O)[C@H](Cc2ccc3ccccc3c2)NC1=O
1000	N=C(N)NCCCN[C@H]1CSSC[C@H](C(=O)NCCc2ccc(O)cc2)NC(=O)[C@H](Cc2ccc3ccccc3c2)NC(=O)[C@H](CCCNC(=N)N)NC1=O

Same assay, conditions: cho

IC50 [nM]	SMILES
> 1000	N=C(N)NCCC[C@@H]1NC(=O)[C@H](Cc2ccc(O)cc2)NC(=O)/C=C\[C@@H](Cc2ccc3ccccc3c2)NC(=O)[C@@H](CCCNC(=N)N)NC1=O
> 1000	N=C(N)NCCC[C@H]1NC(=O)[C@@H](CCCN=C(N)N)NC(=O)[C@H](Cc2ccc(O)cc2)NC(=O)/C=C\[C@@H](Cc2ccc3ccccc3c2)NC1=O

What follows are molecules tested against T1, C-X-C chemokine receptor type 4 (assay: Inhibition of [125I]SDF-1 binding to C-X-C chemokine receptor type 4 (CXCR4) expressed in CHO cells; range = 1-10 uM). Conditions: not given.
Assay type: cell-based
In short: as §1

IC50 [nM]	SMILES
10000	N=C(N)NCCC(=O)N[C@H]1C/C=C\C[C@H](C(=O)NCCc2ccc(O)cc2)NC(=O)[C@H](Cc2ccc3ccccc3c2)NC(=O)[C@H](CCCN=C(N)N)NC1=O
